Results as given in ChEMBL document CHEMBL5724801, “EUbOPEN Chemogenomics Library - Multiplex” (2024).
Several values for one entry are separate records, joined by “and”; a condition that tells them apart may be missing. Identical values can stand only once.

Tests used:
[1] = system: Fibroblast; test: Multiplex assay against human fibroblast; format: toxicity, cell-based
How it was run: (§1)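 With compound added, live cells were imaged on a CQ1 microscope at 37°C and 5% CO2; staining with Hoechst33342, BioTracker Green Microtubule Cytoskeleton Dye, MitoTracker Red and Annexin V Alexa Fluor 680 had been done at seeding. The CellPathfinder machine-learning gating scheme split cells into Hoechst high-intensity objects or normal cells, normal cells into healthy, pyknosed or fragmented nuclei, and pyknosed cells into mitotic or apoptotic. The tubulin, mitochondrial-mass and membrane-permeability phenotypes are per cents of healthy-nucleus cells.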

[2] = system: U2OS; test: Multiplex assay against U2OS; format: toxicity, cell-based; details: human; how it was run: as §1
[3] = 12 h, 1 µM, compound concentration 1 uM
[4] = 12 h, 10 µM, compound concentration 10 uM
[5] = 24 h, 1 µM, compound concentration 1 uM
[6] = 24 h, 10 µM, compound concentration 10 uM
[7] = 48 h, 1 µM, compound concentration 1 uM
[8] = 48 h, 10 µM, compound concentration 10 uM

SMILES: CN(C)CCCn1cc(C2=C(c3c[nH]c4ccccc34)C(=O)NC2=O)c2ccccc21 [GF-109203]
- Population Apoptotic (%) [1, 3]: 9.09% and 22.5%
- Population Healthy Nuclei (%) [1, 3]: 57.53% and 77.2%
- Population Hoechst High Intensity Objects (%) [1, 3]: 0%
- Population Membrane Permeable-Phenotype (%) [1, 3]: 4.67% and 8.05%
- Population Mitochondria Different-Phenotype (%) [1, 3]: 13.08% and 28.19%
- Population Mitotic Cells (%) [1, 3]: 90.91% and 77.5%
- Population Normal (%) [1, 3]: 100%
- Population Pyknosed Nuclei (%) [1, 3]: 29.57% and 20.73%
- Population Tubulin-Different-Phenotype (%) [1, 3]: 29.91% and 44.3%
- Total Cell Count [1, 3]: 186 and 193
- Population Apoptotic (%) [1, 4]: 5.95% and 14.93%
- Population Fragmented Nuclei (%) [1, 4]: 4.14% and 6.85%
- Population Healthy Nuclei (%) [1, 4]: 46.15% and 47.26%
- Population Hoechst High Intensity Objects (%) [1, 4]: 0%
- Population Membrane Permeable-Phenotype (%) [1, 4]: 14.1% and 14.49%
- Population Mitochondria Different-Phenotype (%) [1, 4]: 57.69% and 36.23%
- Population Mitotic Cells (%) [1, 4]: 94.05% and 85.07%
- Population Normal (%) [1, 4]: 100%
- Population Pyknosed Nuclei (%) [1, 4]: 49.7% and 45.89%
- Population Tubulin-Different-Phenotype (%) [1, 4]: 84.62% and 86.96%
- Total Cell Count [1, 4]: 169 and 146
- Population Fragmented Nuclei (%) [1, 5]: 6.12% and 5.42%
- Population Healthy Nuclei (%) [1, 5]: 63.78% and 77.34%
- Population Hoechst High Intensity Objects (%) [1, 5]: 0%
- Population Membrane Permeable-Phenotype (%) [1, 5]: 11.2% and 2.55%
- Population Mitochondria Different-Phenotype (%) [1, 5]: 10.4% and 22.93%
- Population Mitotic Cells (%) [1, 5]: 98.31% and 85.71%
- Population Normal (%) [1, 5]: 100%
- Population Pyknosed Nuclei (%) [1, 5]: 30.1% and 17.24%
- Population Tubulin-Different-Phenotype (%) [1, 5]: 35.2% and 51.59%
- Total Cell Count [1, 5]: 196 and 203
- Population Fragmented Nuclei (%) [1, 6]: 6.7% and 5.38%
- Population Healthy Nuclei (%) [1, 6]: 54.19% and 38.46%
- Population Hoechst High Intensity Objects (%) [1, 6]: 0%
- Population Membrane Permeable-Phenotype (%) [1, 6]: 11.34% and 10%
- Population Mitochondria Different-Phenotype (%) [1, 6]: 50.52% and 40%
- Population Mitotic Cells (%) [1, 6]: 95.71% and 80.82%
- Population Normal (%) [1, 6]: 100%
- Population Pyknosed Nuclei (%) [1, 6]: 39.11% and 56.15%
- Population Tubulin-Different-Phenotype (%) [1, 6]: 94.85% and 94%
- Total Cell Count [1, 6]: 179 and 130
- Population Fragmented Nuclei (%) [1, 7]: 9.05% and 3.52%
- Population Healthy Nuclei (%) [1, 7]: 77.62% and 88.94%
- Population Hoechst High Intensity Objects (%) [1, 7]: 0%
- Population Membrane Permeable-Phenotype (%) [1, 7]: 3.07% and 7.91%
- Population Mitochondria Different-Phenotype (%) [1, 7]: 12.27% and 18.64%
- Population Mitotic Cells (%) [1, 7]: 92.86% and 66.67%
- Population Normal (%) [1, 7]: 100%
- Population Pyknosed Nuclei (%) [1, 7]: 13.33% and 7.54%
- Population Tubulin-Different-Phenotype (%) [1, 7]: 25.15% and 48.02%
- Total Cell Count [1, 7]: 210 and 199
- Population Apoptotic (%) [1, 8]: 20.9% and 48.15%
- Population Fragmented Nuclei (%) [1, 8]: 6.19% and 13.29%
- Population Healthy Nuclei (%) [1, 8]: 59.28% and 30.07%
- Population Hoechst High Intensity Objects (%) [1, 8]: 0%
- Population Mitochondria Different-Phenotype (%) [1, 8]: 56.52% and 46.51%
- Population Mitotic Cells (%) [1, 8]: 79.1% and 51.85%
- Population Normal (%) [1, 8]: 100%
- Population Pyknosed Nuclei (%) [1, 8]: 34.54% and 56.64%
- Population Tubulin-Different-Phenotype (%) [1, 8]: 93.04% and 86.05%
- Total Cell Count [1, 8]: 194 and 143
- Population Apoptotic (%) [2, 3]: 29.27% and 38.1%
- Population Healthy Nuclei (%) [2, 3]: 87.6% and 71.08%
- Population Hoechst High Intensity Objects (%) [2, 3]: 0%
- Population Membrane Permeable-Phenotype (%) [2, 3]: 1.47% and 5.52%
- Population Mitotic Cells (%) [2, 3]: 70.73% and 61.9%
- Population Normal (%) [2, 3]: 100%
- Population Pyknosed Nuclei (%) [2, 3]: 10.59% and 10.29%
- Population Tubulin-Different-Phenotype (%) [2, 3]: 1.77% and 1.38%
- Total Cell Count [2, 3]: 387 and 204
- Population Apoptotic (%) [2, 4]: 35.21% and 37.14%
- Population Fragmented Nuclei (%) [2, 4]: 1.16% and 5.8%
- Population Healthy Nuclei (%) [2, 4]: 78.32% and 68.84%
- Population Hoechst High Intensity Objects (%) [2, 4]: 0%
- Population Membrane Permeable-Phenotype (%) [2, 4]: 49.08% and 62.11%
- Population Mitotic Cells (%) [2, 4]: 64.79% and 62.86%
- Population Normal (%) [2, 4]: 100%
- Population Pyknosed Nuclei (%) [2, 4]: 20.52% and 25.36%
- Population Tubulin-Different-Phenotype (%) [2, 4]: 70.11% and 53.68%
- Total Cell Count [2, 4]: 346 and 138
- Population Apoptotic (%) [2, 5]: 38.98% and 53.33%
- Population Healthy Nuclei (%) [2, 5]: 87.5% and 70.09%
- Population Hoechst High Intensity Objects (%) [2, 5]: 0.19% and 0%
- Population Membrane Permeable-Phenotype (%) [2, 5]: 1.34% and 5.49%
- Population Mitochondria Different-Phenotype (%) [2, 5]: 0% and 15.85%
- Population Mitotic Cells (%) [2, 5]: 61.02% and 46.67%
- Population Normal (%) [2, 5]: 99.81% and 100%
